This note sets out measurements from article PMC11621838 (Proceedings of the National Academy of Sciences of the …, 2024).

Molecules are shown by their SMILES.

Assay [1] deals with T1, TAS2R5 (Homo sapiens, UniProt Q9NYW4).
T1 sequence (Q9NYW4 1-299): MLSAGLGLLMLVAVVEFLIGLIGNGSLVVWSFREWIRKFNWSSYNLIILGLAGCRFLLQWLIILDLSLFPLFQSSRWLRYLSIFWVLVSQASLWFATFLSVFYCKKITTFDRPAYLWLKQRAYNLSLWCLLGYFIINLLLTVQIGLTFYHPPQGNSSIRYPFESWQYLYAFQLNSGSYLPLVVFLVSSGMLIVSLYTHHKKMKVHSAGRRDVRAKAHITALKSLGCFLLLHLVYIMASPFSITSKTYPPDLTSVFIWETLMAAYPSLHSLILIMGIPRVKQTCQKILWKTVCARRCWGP
The assay is classed as cell-based.

Assay [2] has as its target T1, TAS2R5. Kind of assay: FLOWER microtoroid optical resonator receptor-ligand affinity measurement. The format is binding. In outline: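 Microtoroid coated with DOPC vesicles (0.5 mg/mL, 1.5 h, 3–4 °C). HEK-293-expressed TAS2R5 was extracted with CellLyticM (1:3) and spun 12,500 rcf, 60 min, 4 °C. The supernatant, diluted 1:6 in DPBS pH 7.4, was incubated with the toroid for 1.5 h. Graded agonist concentrations were perfused with 5-min buffer rinses. Peak wavelength shift per concentration was fit to a Hill binding equation (Bmax, nonspecific, background terms) for KD.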

As a reminder, the EC50 is the concentration that produces a half-maximal response. Lower therefore signals greater potency. The term Kd denotes the free concentration of one partner at which half of the binding sites on the other are occupied at equilibrium, for simple one-to-one binding. Read a high Kd as weaker binding. The compound `c1cnc2c(c1)ccc1cccnc12` [T5-1, 1,10-phenanthroline] showed an EC50 in assay [1] (EC50, D9 cells, Fluo-4, [Ca2+]i, mean ± SE of 7 to 10 experiments) of 23.1 ± 3.99 µM. The “EC50, fold lower than that of T5-14” value in assay [1] ([Ca2+]i in D9 cells) is recorded as 3 fold. Further, the “potency class of the agonist” value in assay [1] (cellular assays) is listed as “moderate-potency”. Besides, the “S.T. (log-transformed signal transduction coefficient)” value in assay [1] (log(EMax/EC50), EC50 in Molar) is 6.5. The compound also gave a Kd in assay [2] of 13 ± 3.5 µM.
